Source: ChEMBL document CHEMBL2440094, “Thiazolidinone-peptide hybrids as dengue virus protease inhibitors with antiviral activity in cell culture” (J Med Chem, 2013)
One block for each compound: values may come before it. Activity calls are given as the source filed them. The rule behind the calls is not given here.

Columns and labels:
West Nile virus = assay: Inhibition of West Nile virus NS2B-NS3 protease expressed in Escherichia coli BL 21 (DE3) using Abz-Gly-Leu-Lys-Arg-Gly-Gly-3-(NO2)Tyr as substrate at 50 uM after 15 mins
Dengue virus [1] = assay: Mixed/noncompetitive type inhibition of Dengue virus NS2B-NS3 protease expressed in Escherichia coli BL 21 (DE3) using Abz-Nle-Lys-Arg-Arg-Ser-3-(NO2)Tyr as substrate by Cornish-Bowden plot analysis
Outline: (§1)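 DEN2 NS2B–NS3 FRET assay run at inhibitor 0–6 μM (prior-series compounds 5–50 μM) and substrate 50, 100, 150 and 200 μM, in triplicate, with inner-filter correction. Ki from Dixon plots (1/v vs [I]) and Ki′ from Cornish-Bowden plots (S/v vs [I]). Inhibition mode assigned from these plots.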

[2] = Inhibition of Dengue virus NS2B-NS3 protease expressed in Escherichia coli BL 21 (DE3) using Abz-Nle-Lys-Arg-Arg-Ser-3-(NO2)Tyr as substrate after 15 mins
[3] = Inhibition of Dengue virus NS2B-NS3 protease expressed in Escherichia coli BL 21 (DE3) using Abz-Nle-Lys-Arg-Arg-Ser-3-(NO2)Tyr as substrate assessed as enzyme-inhibitor complex by Cornish-Bowden plot analysis; details: in the assay text read “Dixon plot” for “Cornish-Bowden plot”; outline: as §1
[4] = Inhibition of Dengue virus NS2B-NS3 protease expressed in Escherichia coli BL 21 (DE3) using Abz-Nle-Lys-Arg-Arg-Ser-3-(NO2)Tyr as substrate assessed as enzyme-substrate-inhibitor complex by Cornish-Bowden plot analysis; outline: as §1
[5] = molecular target: Prothrombin (Homo sapiens) (UniProt P00734); assay: Inhibition of thrombin (unknown origin) using Boc-Val-Pro-Arg-AMC as substrate at 25 uM after 10 mins by continuous fluorimetric assay
Outline: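 Thrombin (10 nM) preincubated 15 min with inhibitor (25 μM final) in 50 mM Tris-HCl pH 7.5, 150 mM NaCl, 0.05% Tween 20. Boc-Val-Pro-Arg-AMC then added to 50 μM (Km 16 μM). Fluorescence (ex 355 nm, em 460 nm) followed for 10 min as slope. Triplicate; percent inhibition versus no-inhibitor control.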

Dengue virus [6] = assay: Inhibition of Dengue virus NS2B-NS3 protease expressed in Escherichia coli BL 21 (DE3) using Abz-Nle-Lys-Arg-Arg-Ser-3-(NO2)Tyr as substrate at 50 uM after 15 mins
Dengue virus [7] = assay: Uncompetitive inhibition of Dengue virus NS2B-NS3 protease expressed in Escherichia coli BL 21 (DE3) using Abz-Nle-Lys-Arg-Arg-Ser-3-(NO2)Tyr as substrate by Cornish-Bowden plot analysis; outline: as §1
dengue virus type 2 [8] = assay: Antiviral activity against Dengue virus 2 infected in human Huh-7 cells assessed as inhibition of viral replication after 48 hrs by luciferase reporter gene assay; type: functional, organism-based; details: Huh-7, 48 h
Outline: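 Huh-7 cells seeded 5000/well, incubated overnight at 37 °C, then given compound (1.56–50 μM final, 2-fold series in DMEM with 10% FCS). Dengue 2 renilla luciferase reporter virus (MOI 10) added 4 h later. After 48 h at 37 °C, cells lysed and renilla luminescence read with coelenterazine. At least four wells per concentration, expressed relative to DMSO control. EC50 by nonlinear regression.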

dengue virus type 2 [9] = assay: Antiviral activity against Dengue virus 2 infected in human Huh-7 cells assessed as inhibition of virus-induced plaque formation at 50 uM after 48; type: functional, organism-based
Outline: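 Huh-7 cells seeded in 12-well plates and pretreated with compound (50 μM) for 4 h. Infected for 1 h with dengue reporter virus (MOI 5) in the presence of compound, then medium replaced with compound-containing DMEM. Supernatant harvested at 48 h and filtered. Titer determined by plaque assay on Vero cells. Mean ± SD of three independent experiments.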

Huh-7 = assay: Cytotoxicity against human HuH7 cells at <50 uM after 48 hrs by firefly reporter assay; type: cell-based; details: huh-7, 48 h
Outline: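 Uninfected Huh-7 cells stably expressing firefly luciferase, seeded 5000/well and incubated overnight at 37 °C. Compound added at 1.56–50 μM, plus 100, 200 and 400 μM, then incubated as for infected cells (further 48 h after the 4 h point). Firefly luminescence read with 70 μM luciferin and 2 mM ATP. Mean of three wells as percent of DMSO control.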

[10] = Permeability of the compound by PAMPA; type: ADME; details: read-out: permeability
Outline: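 PAMPA with precoated trilayer lipid/oil/lipid membranes, donor wells holding 200 μM compound in PBS pH 7.4 (2% DMSO final), in triplicate. Incubated 5 h at room temperature. Donor and acceptor concentrations determined by UV plate reader or HPLC-UV against calibration curves. Pe and mass retention R calculated.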

Dengue virus [11] = assay: Displacement of aprotinin from Dengue virus NS2B-NS3 protease expressed in Escherichia coli BL 21 (DE3) by tryptophan fluorescence quenching assay
Outline: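 Tryptophan quenching assay: DEN protease (4 μM) incubated with inhibitor at 0–50 μM, and also with inhibitor (50 μM) plus aprotinin (10 μM). Enzyme and aprotinin autofluorescence measured as negative control. Fluorescence read at ex 280 nm, em 330 nm; triplicate.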

Dengue virus [12] = assay: Competitive inhibition of Dengue virus NS2B-NS3 protease expressed in Escherichia coli BL 21 (DE3) using Abz-Nle-Lys-Arg-Arg-Ser-3-(NO2)Tyr as substrate by Cornish-Bowden plot analysis; outline: as §1
Dengue virus [13] = assay: Mixed type inhibition of Dengue virus NS2B-NS3 protease expressed in Escherichia coli BL 21 (DE3) using Abz-Nle-Lys-Arg-Arg-Ser-3-(NO2)Tyr as substrate by Cornish-Bowden plot analysis; outline: as §1

Compound: CCCC[C@H](NC(=O)[C@H](CCCCN)NC(=O)[C@H](CCCNC(=N)N)NC(=O)c1ccc(/C=C2\SC(=S)N(Cc3ccccc3)C2=O)cc1)C(N)=O
inhibition (West Nile virus): 92.4% | inhibition (Dengue virus [1]): Active | IC50 [2]: 10.9 µM | Ki [3]: 8.8 µM | Ki [4]: 5.5 µM | inhibition [5]: 13.1% | inhibition (Dengue virus [6]): 99.3%

Compound: CCCC[C@H](NC(=O)[C@H](CCCCN)NC(=O)[C@H](CCCNC(=N)N)NC(=O)c1ccc(/C=C2\SC(=S)N(Cc3ccc(F)cc3)C2=O)cc1)C(N)=O
inhibition (West Nile virus): 97.9% | IC50 [2]: > 10 µM | Ki [3]: > 10 µM | Ki [4]: 7.9 µM | inhibition [5]: 9.6% | inhibition (Dengue virus [7]): Active | inhibition (Dengue virus [6]): 99.4%

Compound: CCCC[C@H](NC(=O)[C@H](CCCN)NC(=O)[C@H](CCCNC(=N)N)NC(=O)c1ccc(/C=C2\SC(=O)N(Cc3ccccc3)C2=O)cc1)C(N)=O
inhibition (West Nile virus): 45% | EC50 (dengue virus type 2 [8]): 26.8 µM | inhibition (dengue virus type 2 [9]): inactive | inhibition [5]: 14.3% | Activity (Huh-7): Non-toxic | inhibition (Dengue virus [6]): 74.5%

Compound: CCCCC(C(=O)OC)N1C(=O)/C(=C/c2ccc(C(=O)N[C@@H](CCCNC(=N)N)C(=O)N[C@@H](CCCCN)C(=O)N[C@@H](CCCC)C(N)=O)cc2)SC1=S (stereo partly specified)
inhibition (West Nile virus): 94.2% | IC50 [2]: 11.6 µM | Ki [3]: > 10 µM | EC50 (dengue virus type 2 [8]): 48.8 µM | Ki [4]: 5.3 µM | inhibition [5]: 9% | inhibition (Dengue virus [7]): Active | Papp [10]: 0.87 ×10⁻⁶ cm/s | inhibition (Dengue virus [6]): 101%

Compound: CCCC[C@H](NC(=O)[C@H](CCCCN)NC(=O)[C@H](CCCNC(=N)N)NC(=O)c1ccc(/C=C2\SC(=O)N(Cc3ccccc3)C2=O)cc1)C(N)=O
inhibition (West Nile virus): 57.9% | inhibition (Dengue virus [11]): Dose-dependent effect | IC50 [2]: 2.9 µM | Ki [3]: 1.7 µM | EC50 (dengue virus type 2 [8]): > 50 µM | Ki [4]: > 10 µM | inhibition [5]: 17.3% | Activity (Huh-7): Non-toxic | inhibition (Dengue virus [6]): 98.6% | inhibition (Dengue virus [12]): Active

Compound: CCCC[C@H](NC(=O)[C@H](CCCCN)NC(=O)[C@H](CCCNC(=N)N)NC(=O)c1ccc(/C=C2\SC(=O)N(C3CCCC3)C2=O)cc1)C(N)=O
inhibition (West Nile virus): 51.8% | IC50 [2]: 2.5 µM | Ki [3]: 1.8 µM | EC50 (dengue virus type 2 [8]): 44.9 µM | Ki [4]: 7.9 µM | inhibition [5]: 16% | Papp [10]: 0.44 ×10⁻⁶ cm/s | inhibition (Dengue virus [6]): 98.2% | inhibition (Dengue virus [13]): Active

Compound: CCCC[C@H](NC(=O)[C@H](CCCCN)NC(=O)[C@H](CCCNC(=N)N)NC(=O)/C=C/c1ccccc1)C(N)=O
inhibition (West Nile virus): 13.8% | IC50 [2]: 10.5 µM | Ki [3]: 6.9 µM | Ki [4]: > 50 µM | inhibition [5]: inactive | Activity (Huh-7): Non-toxic | Papp [10]: 1.26 ×10⁻⁶ cm/s | inhibition (Dengue virus [6]): 82.9% | inhibition (Dengue virus [12]): Active

Compound: CCCC[C@H](NC(=O)[C@H](CCCCN)NC(=O)[C@H](CCCNC(=N)N)NC(=O)c1ccc(/C=C2\SC(=S)N(Cc3ccc(OC)cc3)C2=O)cc1)C(N)=O
inhibition (West Nile virus): 99% | inhibition (Dengue virus [1]): Active | IC50 [2]: 7.9 µM | Ki [3]: 7.8 µM | EC50 (dengue virus type 2 [8]): 37.3 µM | Ki [4]: 8.3 µM | inhibition [5]: 15% | Papp [10]: 0.6 ×10⁻⁶ cm/s | inhibition (Dengue virus [6]): 99.6%

The next lines start with results.

inhibition (West Nile virus): 28% | IC50 [2]: 5.3 µM | inhibition [5]: 13.4% | Papp [10]: 1.11 ×10⁻⁶ cm/s | inhibition (Dengue virus [6]): 88.5% | inhibition (Dengue virus [12]): Active
Compound: CCCC[C@H](NC(=O)[C@H](CCCCN)NC(=O)[C@H](CCCNC(=N)N)NC(=O)c1ccc(/C=C(\C#N)C(=O)NC2CC2)cc1)C(N)=O
Ki [3]: 4 µM | inhibition (dengue virus type 2 [9]): inactive | Ki [4]: > 50 µM | Activity (Huh-7): Non-toxic

inhibition (West Nile virus): 63.7% | IC50 [2]: 2.9 µM | inhibition [5]: 20.3% | Papp [10]: 0.43 ×10⁻⁶ cm/s | inhibition (Dengue virus [6]): 99.4% | inhibition (Dengue virus [13]): Active
Compound: CCCC[C@H](NC(=O)[C@H](CCCCN)NC(=O)[C@H](CCCNC(=N)N)NC(=O)c1ccc(/C=C2\SC(=O)N(Cc3ccc(F)cc3)C2=O)cc1)C(N)=O
Ki [3]: 1.5 µM | Ki [4]: 5.2 µM

inhibition (West Nile virus): 88.2% | IC50 [2]: 3.2 µM | EC50 (dengue virus type 2 [8]): 41.1 µM | inhibition [5]: 18% | Papp [10]: 1.11 ×10⁻⁶ cm/s | inhibition (Dengue virus [6]): 99.4% | inhibition (Dengue virus [13]): Active
Compound: CCCC[C@H](NC(=O)[C@H](CCCCN)NC(=O)[C@H](CCCNC(=N)N)NC(=O)c1ccc(/C=C2\SC(=O)N(Cc3ccc(Cl)cc3)C2=O)cc1)C(N)=O
Ki [3]: 2.2 µM | inhibition (dengue virus type 2 [9]): inactive | Ki [4]: 5.4 µM | Activity (Huh-7): Non-toxic

inhibition (West Nile virus): 96.3% | inhibition (Dengue virus [1]): Active | IC50 [2]: 7.5 µM | inhibition [5]: 10.9% | inhibition (Dengue virus [6]): 99.1%
Compound: CCCC[C@H](NC(=O)[C@H](CCCCN)NC(=O)[C@H](CCCNC(=N)N)NC(=O)c1ccc(/C=C2\SC(=S)N(Cc3ccc(C)cc3)C2=O)cc1)C(N)=O
Ki [3]: 6.2 µM | Ki [4]: 7.6 µM

inhibition (West Nile virus): 14.7% | IC50 [2]: 14.1 µM | inhibition [5]: inactive | inhibition (Dengue virus [6]): 71.1% | inhibition (Dengue virus [12]): Active
Compound: CCCC[C@H](NC(=O)[C@H](CCCCN)NC(=O)[C@H](CCCNC(=N)N)NC(=O)c1cccs1)C(N)=O
Ki [3]: 14.5 µM | inhibition (dengue virus type 2 [9]): inactive | Ki [4]: > 50 µM | Activity (Huh-7): Non-toxic
